Data reported in PubChem BioAssay.
Active and inactive are the calls of the source.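 Rule for the calls, unless noted: active = fluorescence slope after compound addition differing from the mean of all tested samples at 99.7% confidence, mostly higher but some lower; inactive = the rest.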

Key:
[1] = inhibitors of TNFa-induced NFkB p65 translocation, primary screen, imaging, HUVEC, MLSMR starter and 10KST1 sets (AID 438;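 active = inhibition above 20% together with a positive visual image hit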;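 note: compound added about 3h40 before a 20 min TNFalpha stimulation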;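 for inhibition: signal is the nuclear over cytoplasmic p65 intensity ratio per well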); details: HUVEC TNFa-induced p65 nuclear translocation; cell count: measured here: nuclei count (cytotoxicity indicator), at 2.08 µM; inhibition: at 2 µM, stronger effect = higher value, 0% TNFa-plus-vehicle, 100% no-TNFa wells
[2] = reduction of polyQ htt aggregates in cells – imaging, exon1htt(103Q)mCFP cells, high-content imaging, primary screen (AID 483;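 active = visual image review flags a hit and inhibition of aggregation exceeds 20%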;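 note: compound exposure lasted 3 days before fixation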;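 for nuclei count: percent of the per-plate median nuclei count of sample wells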); details: exon1htt(103Q)mCFP cell line, aggregate imaging, at 2 µM; inhibition of aggregation: stronger effect = higher value; nuclei count: measured here: cell count, toxicity
[3] = endothelial E-selectin expression blockers – imaging, HUVEC, immunofluorescence, MLSMR starter and 10KST1 sets, primary screen (AID 487;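 active = visually confirmed hit in the image check and inhibition above 20%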;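 for inhibition: signal is fraction of cell area covered by stained E-selectin grains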;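 for nuclei count: 100% = median nuclei count of all wells on the same plate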); details: HUVEC TNFalpha-induced E-selectin immunofluorescence imaging, at 2 µM; inhibition: stronger effect = higher value; nuclei count: measured here: cell number, toxicity
[4] = target: Voltage-gated potassium channel subunit beta-2 (Rattus norvegicus) (UniProt P62483); assay: inhibitors of rat Kvbeta2 reductase activity – biochemical, NADPH fluorescence, primary screen (AID 622;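 active = fluorescence slope higher than the sample average by over 3 SD, cut at about -0.22 in these data, passing the limit was not always enough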;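 note: slope of raw intensity against log time taken from 70 to 1610 s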); details: recombinant KvBeta, 4-cyanobenzaldehyde reduction, at 10 µM, stronger effect = higher value
Sequence of Voltage-gated potassium channel subunit beta-2 (Rattus norvegicus) (P62483 whole entry, looked up): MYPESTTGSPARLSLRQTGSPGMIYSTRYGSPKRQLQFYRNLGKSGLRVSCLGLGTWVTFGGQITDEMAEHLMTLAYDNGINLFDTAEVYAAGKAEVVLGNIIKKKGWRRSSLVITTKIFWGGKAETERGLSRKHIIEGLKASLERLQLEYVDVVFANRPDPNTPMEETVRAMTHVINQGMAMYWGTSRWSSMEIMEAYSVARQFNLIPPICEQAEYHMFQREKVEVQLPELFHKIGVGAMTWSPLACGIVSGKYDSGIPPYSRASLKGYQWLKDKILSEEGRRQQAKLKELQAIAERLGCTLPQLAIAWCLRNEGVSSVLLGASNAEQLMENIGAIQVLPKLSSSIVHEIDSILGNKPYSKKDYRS

[5] = target: Voltage-gated potassium channel subunit beta-2 (Rattus norvegicus) (UniProt P62483); assay: enhancers of rat Kvbeta2 NADPH turnover – biochemical, NADPH fluorescence, primary screen (AID 623;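 active = NADPH fluorescence slope more negative than the mean of all samples by about 3 SD, 99.7% confidence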;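 note: fluorescence intensity change per second fitted from 20 to 320 s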); details: Recombinant KvBeta, NADPH fluorescence decrease slope, 10 min; at 10 µM; stronger effect = lower value
[6] = target: Muscarinic acetylcholine receptor M4 (Homo sapiens) (UniProt P08173); assay: M4-linked GIRK flux change, two-sided – cell-based, HEK293 M4/GIRK, thallium flux, BTC-AM, M4 allosteric agonist project, primary screen (AID 625); details: at 10 µM, actives lie on both sides;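 note: thallium influx through GIRK channels coupled to M4 in HEK293 cells with BTC-AM dye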
Sequence of Muscarinic acetylcholine receptor M4 (Homo sapiens) (P08173 whole entry, looked up): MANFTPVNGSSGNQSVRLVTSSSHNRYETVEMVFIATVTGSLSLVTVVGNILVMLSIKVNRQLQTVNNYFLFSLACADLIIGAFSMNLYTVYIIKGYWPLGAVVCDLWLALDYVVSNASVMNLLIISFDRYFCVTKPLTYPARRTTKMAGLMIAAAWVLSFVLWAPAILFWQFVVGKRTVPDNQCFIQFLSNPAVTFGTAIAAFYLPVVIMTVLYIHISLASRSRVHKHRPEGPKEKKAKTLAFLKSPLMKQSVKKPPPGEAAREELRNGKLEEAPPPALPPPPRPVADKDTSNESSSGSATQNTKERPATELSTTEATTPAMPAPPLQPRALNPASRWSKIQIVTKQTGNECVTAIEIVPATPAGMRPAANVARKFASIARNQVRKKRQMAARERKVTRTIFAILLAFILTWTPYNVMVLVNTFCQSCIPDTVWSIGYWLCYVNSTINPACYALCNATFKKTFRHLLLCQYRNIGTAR
Method in brief: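 System: HEK293 cells with M4 receptor and GIRK channels | Incubation: Cells overnight at 37 °C, BTC-AM loading 1 h, reads 2 min total | Technique: Kinetic BTC-AM fluorescence sampled at 1 Hz, 10 s pre-addition baseline | Measure: Post-addition slope, 15–24 s, of baseline-normalized fluorescence | Control set: Carbachol positive, DMSO negative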

[7] = blockers of RIG-like receptor reporter activation – cell-based, Sendai virus stimulus, luciferase, 10K MLSCN set, TLR/RLR signaling modifier project, primary screen (AID 602276;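 active = inhibition at or above 50% at 10 µM; inactive = inhibition below 50%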;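 note: firefly luciferase from ISG56 promoter only with Renilla not read in this screen; 0% = Sendai virus plus DMSO and 100% = medium plus DMSO without virus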); details: HEK293 RL24 IRF3 luciferase reporter, at 10 µM, stronger effect = higher value
[8] = TLR3 IRF3 reporter activation blockers – cell-based, poly I:C stimulus, luciferase, 10K MLSCN set, primary screen (AID 602277;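 active = inhibition of the reporter signal at or above 50%; inactive = inhibition below 50%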); details: HEK293-TLR3 RL24 IRF3 luciferase reporter, at 10 µM, stronger effect = higher value

SMILES | cell count [1] | inhibition [1] | inhibition of aggregation [2] | nuclei count [2] [%] | inhibition [3] | nuclei count [3] [%] | fluorescence slope [4] | NADPH fluorescence slope [5] | fluorescence slope [6] | inhibition [7] | inhibition [8]
CCOc1ccc2cc(C#N)c(SCC(=O)N3CCCC3)nc2c1 | 451 | -6.5% (inactive) | 3.1% (inactive) | 99.8 | -32% (inactive) | 109 | -0.551 (inactive) | -5.2e-05 (inactive) | 0.00682 (inactive) | -13.8% (inactive) | -15.2% (inactive)
COc1cccc2cc(C(=O)Nc3cccnc3N3CCOCC3)c(=O)oc12 | 348 | -10.5% (inactive) | -13.5% (inactive) | 48.9 | -32.3% (inactive) | 98.9 | -0.573 (inactive) | 1.5e-05 (inactive) | 0.00618 (inactive) | 10.7% (inactive) | 4.05% (inactive)
Cc1ccc(S(=O)(=O)NCCCCC(NC(=O)OC(C)(C)C)C(=O)O)cc1 (centres undefined) (tested in a mixture with another compound) | 631 | 1.1% (inactive) | 5.6% (inactive) | 99.5 | 34.4% (inactive) | 95.6 | -0.6 (inactive) | -3.1e-06 (inactive) | 0.00344 (inactive) | 15.2% (inactive) | 13.1% (inactive)
COCCn1c(SCC(=O)Nc2nnc(C)s2)nnc1-c1ccncc1 | 564 | -7.5% (inactive) | 7.7% (inactive) | 99.2 | -32.1% (inactive) | 115 | -0.172 (inactive) | -1.8e-05 (inactive) | 0.00934 (inactive) | 18.4% (inactive) | -2.25% (inactive)
O=C(CCCn1c(=O)c2sccc2n(CC(=O)NCc2ccco2)c1=O)NCc1ccco1 | 263 | 2.8% (inactive) | -6.2% (inactive) | 98.5 | -49.2% (inactive) | 117 | -0.567 (inactive) | -5.7e-05 (inactive) | 0.00613 (inactive) | 13.9% (inactive) | 15% (inactive)
COc1ccc(-n2cc(-c3ccccc3)c3c(N4CCN(CCO)CC4)ncnc32)cc1 | 568 | -26.5% (inactive) | 3.6% (inactive) | 102 | -29.3% (inactive) | 99.1 | -0.519 (inactive) | -6.1e-07 (inactive) | 0.003 (inactive) | 13.2% (inactive) | 25.2% (inactive)
O=C(CSc1ncnc2sc3c(c12)CCCCC3)NCc1ccco1 | 354 | -5.1% (inactive) | -11.3% (inactive) | 93.9 | -196% (inactive) | 128 | -0.472 (inactive) | -1.4e-05 (inactive) | 0.0063 (inactive) | 17.7% (inactive) | 35.5% (inactive)
Cc1ccc(CC23CN4CCN(CC(C4)C2O)C3)c(C)c1 (centres undefined) | 435 | 0% (inactive) | 2% (inactive) | 107 | -40.9% (inactive) | 116 | -0.494 (inactive) | -2.9e-05 (inactive) | 0.0044 (inactive) | 18.9% (inactive) | 14.1% (inactive)
CC(C)C1N=C2c3ccccc3N=C(SCC(=O)NCCc3ccc(S(N)(=O)=O)cc3)N2C1=O (centres undefined) | 566 | -3.4% (inactive) | 7.3% (inactive) | 60.1 | -121% (inactive) | 110 | -0.598 (inactive) | -3.3e-05 (inactive) | 0.00596 (inactive) | 22% (inactive) | 22% (inactive)
CCOC(=O)N1CCC(Nc2c(-c3ccc(C)cc3)c(=O)c2=O)CC1 | 801 | -12.2% (inactive) | 26.1% (inactive) | 89.2 | -33.6% (inactive) | 106 | -0.471 (inactive) | -3.2e-05 (inactive) | 0.007 (inactive) | 2.25% (inactive) | 16.5% (inactive)
O=C1c2ccccc2C(=O)N1OCc1ccccc1 | 457 | -6% (inactive) | 13.7% (inactive) | 80.1 | -71.8% (inactive) | 126 | -0.608 (inactive) | -3.7e-05 (inactive) | 0.00373 (inactive) | 16.6% (inactive) | 21.5% (inactive)
CCOc1ccc(C(CC(=O)O)NC(=O)c2ccco2)cc1OC (centres undefined) | 562 | 1.8% (inactive) | -9.7% (inactive) | 113 | 22.7% (inactive) | 106 | -0.35 (inactive) | -3.7e-05 (inactive) | 0.00565 (inactive) | 9.42% (inactive) | 29.4% (inactive)
COc1ccc2c(c1OC)C(=O)OC2Nn1cncn1 (centres undefined) | 334 | -9.5% (inactive) | -11.1% (inactive) | 113 | 1.1% (inactive) | 108 | -0.565 (inactive) | 1.7e-05 (inactive) | 0.00408 (inactive) | 15.9% (inactive) | 22.6% (inactive)
O=C1c2cccnc2C(O)N1Cc1ccc(F)cc1 (centres undefined) | 375 | 1.1% (inactive) | 13.7% (inactive) | 118 | -11.7% (inactive) | 116 | -0.354 (inactive) | -8.5e-05 (inactive) | 0.00468 (inactive) | 10.8% (inactive) | 17.7% (inactive)
